Measured values gathered from unrelated publications.
Lines come from different studies, so protocols differ.
Read-out: cell growth or viability

C/C(=N\NC(=O)c1cccc(S(=O)(=O)N2CCN(C)CC2)c1)c1cc(Cl)ccc1O
EC50 (MOLM-13; resazurin; 96 h): 285 nM

Cn1cc(C(c2ccc(C(=O)O)cc2)c2cn(C)c3ccccc23)c2ccccc21
inhibition (KG-1; 20 µM, 48 h): 25%

CCn1c2ccccc2c2cc(C3CC(c4cc5cccc(OC)c5oc4=O)=NN3C(N)=O)ccc21 (centres unmarked)
IC50 (NRK-52E; MTT; 24 h): 40.3 µM

COc1ccc(-c2ccc(-c3ccc(C(=N)N)nc3)s2)cc1Cl
GI50 (Malme-3M; SRB): 1.78 µM

CC(C)n1cc(C(c2ccc(/C=C/C(=O)O)s2)c2cn(C(C)C)c3ccccc23)c2ccccc21
inhibition (KG-1; 5 µM, 48 h): 12%

COc1cccc(Oc2ccccc2NC(=O)CNC(=O)c2cccc3ccccc23)c1
GI50 (Malme-3M; SRB; 48 h): 17 µM

CN1CCN(C(=O)[C@H](CCCN[C@@H]2C[C@H]2c2ccc(F)cc2)NC(=O)c2ccc(-n3ccnn3)cc2)CC1
EC50 (MOLM-13; resazurin; 96 h): 5.38 nM

CCn1c2ccccc2c2cc(C3CC(c4cc5cccc(OC)c5oc4=O)=NN3c3cccc(Cl)c3)ccc21 (centres unmarked)
IC50 (NRK-52E; MTT; 24 h): 24.2 µM

Cn1cc(C(c2ccc(/C=C/C(=O)O)s2)c2cn(C)c3ccccc23)c2ccccc21
inhibition (KG-1; 20 µM, 48 h): 7%

COc1ccccc1S(=O)(=O)Nc1ccc2c(c1)CN(C)C(=O)N2
GI50 (PL-21; ATP luminescence): 10 µM

COc1cc(-c2ccc(-c3ccc(C(=N)N)nc3)s2)cc(OC)c1OC
GI50 (Malme-3M; SRB): 1.53 µM
